The values below come from ChEMBL document CHEMBL1122973, “Synthesis and platelet aggregation inhibitory activity of 4,5-bis(substituted)-1,2,3-thiadiazoles” (J Med Chem, 1985).

≈ marks a conversion by molar mass, not a printed value.

By IC50 is commonly meant the concentration at which inhibition is half-maximal. The term inhibition denotes the change of the read-out against control, counted positive when it falls. Higher therefore signals strong suppression.

What all share (format): functional
The species entered for assay [1] is Homo sapiens. The assay is described as follows: In vitro inhibition of collagen-induced platelet aggregation in human platelet-rich plasma (PRP). The procedure, abridged: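 Citrated human blood spun at 200g, 10 min, 10 °C to give PRP. A further spin at 2000g, 10 min, 10 °C gave PPP, used to adjust the platelet count to 3×10^5/mm³. Collagen triggered aggregation. Approximate IC50 was read from 1/2 log steps of drug concentration. Flurbiprofen served as internal standard for day-to-day variation in platelet sensitivity.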

Assay [2] is filed under the species Homo sapiens. The assay is described as follows: Potency relative to flurbiprofen in inhibiting collagen-induced platelet aggregation in human platelet-rich plasma (PRP). The gist of the method:
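Ratio of activity to flurbiprofen, the internal standard run alongside each day. The IC50 was approximate, from 1/2 log concentration intervals, for collagen-induced aggregation in human PRP. PRP came from citrated blood (200g, 10 min, 10 °C), with platelets adjusted to 3×10^5/mm³ using autologous PPP (2000g, 10 min, 10 °C).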

For assay [3], the species on record is Homo sapiens. The assay is described as follows: Percent inhibition of collagen-induced Platelet aggregation in human platelet-rich plasma (PRP) at a concentration of 0.032 ug/mL.
The species named for assay [4] is Homo sapiens. The assay is described as follows: Percent inhibition of collagen-induced Platelet aggregation in human platelet-rich plasma (PRP) at a concentration of 0.01 ug/mL.
The species entered for assay [5] is Homo sapiens. The assay is described as follows: Percent inhibition of collagen-induced Platelet aggregation in human platelet-rich plasma (PRP) at a concentration of 0.001 ug/mL.

`COc1ccc(-c2nnsc2-c2cccs2)cc1` returned an IC50 in assay [1] of 1 µg/mL (≈ 3.64 µM). In assay [2], this molecule registered a Relative potency of 0.1.
As to `Oc1ccc(-c2nnsc2-c2ccc(O)cc2)cc1`, the 50% inhibitory concentration (IC50) in assay [1] was found to be 3.2 µg/mL (≈ 11.8 µM). Moreover, the Relative potency in assay [2] turned out to be 0.03.
Consider `COc1ccc(-c2nnsc2-c2ccc(OC)cc2)cc1`, for which inhibition in assay [1] was half-maximal at 0.001 µg/mL (≈ 0.00335 µM) (IC50). In assay [3], this molecule returned an inhibition at 0.032 µg/mL of 55.4%. This molecule also yielded a Relative potency in assay [2] of 100. In assay [4], the inhibition at 0.01 µg/mL was found to be 90%. In addition, the inhibition at 0.001 µg/mL in assay [5] stood at 32.4%.
Regarding `COc1ccc(-c2nnsc2-c2ccccc2)cc1`, in assay [1], the midpoint of inhibition, the IC50, lay at 0.01 µg/mL (≈ 0.0373 µM). For the same molecule, the Relative potency in assay [2] is listed as 10.
On the same counts, the results for `Cl.Cl.Nc1ccc(-c2nnsc2-c2ccc(N)cc2)cc1` are 3.2 µg/mL and 0.03.
`CC(=O)Oc1ccccc1C(=O)O` [ASPIRIN] returned a Relative potency in assay [2] of 0.01.
In assay [1], `COc1ccc(-c2snnc2-c2ccc(OC)cc2OC)cc1` showed a half-maximal inhibitory concentration (IC50) of 0.032 µg/mL (≈ 0.0974 µM). The molecule further had a Relative potency in assay [2] of 3.1.
In the same order, the values of `c1ccc(-c2nnsc2-c2ccc3c(c2)OCO3)cc1` are 3.2 µg/mL (≈ 11.3 µM) and 0.03.
In assay [1], `c1csc(-c2nnsc2-c2cccs2)c1` returned a half-inhibitory concentration (IC50) of 3.2 µg/mL (≈ 12.8 µM). In addition, the Relative potency in assay [2] was 0.03.
In the same order, the values of `CN(C)c1ccc(-c2nnsc2-c2ccc(N(C)C)cc2)cc1` are 0.01 µg/mL (≈ 0.0308 µM) and 10.
On the same counts, the results for `c1ccc(-c2nnsc2-c2ccccc2)cc1` are 3.2 µg/mL (≈ 13.4 µM) and 0.03.
In the same order, the values of `c1ccc(-c2csnn2)cc1` are 3.2 µg/mL (≈ 19.7 µM) and 0.03.
As for `CCNc1ccc(-c2nnsc2-c2ccc(NCC)cc2)cc1`, in assay [1], the midpoint of inhibition, the IC50, lay at 3.2 µg/mL (≈ 9.86 µM). Also, the Relative potency in assay [2] stood at 0.03.
For the molecule `COc1ccc(-c2snnc2-c2ccccc2)cc1`, in assay [1], the half-maximal inhibitory concentration (IC50) came to 0.003 µg/mL (≈ 0.0112 µM). The molecule further came in with an inhibition at 0.032 µg/mL in assay [3] of 50%. This molecule also gave a Relative potency in assay [2] of 31.3. Moreover, the inhibition at 0.01 µg/mL in assay [4] was found to be 56.8%. Also, the inhibition at 0.001 µg/mL in assay [5] worked out at 32.4%.
Consider `COc1ccc(-c2csnn2)cc1`, for which, in assay [1], the IC50 was 3.2 µg/mL (≈ 16.6 µM). This molecule also had a Relative potency in assay [2] of 0.03.
On the same counts, the results for `c1ccc(-c2cnns2)cc1` are 3.2 µg/mL (≈ 19.7 µM) and 0.03.
In assay [1], `COc1ccc(-c2snnc2-c2ccco2)cc1` registered a half-inhibitory concentration (IC50) of 0.032 µg/mL (≈ 0.124 µM). The molecule further returned a Relative potency in assay [2] of 3.1.
On the same counts, the results for `COc1ccc(-c2snnc2-c2ccc(SC)cc2)cc1` are 0.032 µg/mL (≈ 0.102 µM) and 3.1.
